Measurements as given in ChEMBL document CHEMBL1157857, “Synthesis and antimicrobial of new anthraquinone derivatives incorporating pyrazole moiety” (2010).

Assays:
Type in all cases: functional
[1] = test system: Staphylococcus epidermidis; experiment: Antibacterial activity against Staphylococcus epidermidis at 2 mg/ml after 24 hrs by agar diffusion method; conditions: read-out: DIZ
Summary of the method: (§1)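 Bacteria grown on nutrient agar, incubated 24 h; inhibition zone diameter measured as activity read-out. Three replicate plates per compound. DMSO-only control included for each organism. Ampicillin, chloramphenicol and cloxacillin used at 2 mg/mL as reference drugs.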

[2] = test system: Pseudomonas aeruginosa; experiment: Antibacterial activity against Pseudomonas aeruginosa at 2 mg/ml after 24 hrs by agar diffusion method; conditions: read-out: DIZ; summary of the method: as §1
[3] = test system: Alternaria solani; experiment: Antifungal activity against Alternaria solani at 2 mg/ml after 7 days by agar diffusion method; conditions: 168 h, read-out: DIZ
Summary of the method: (§2)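 Fungi tested on potato dextrose agar, incubated seven days; diameter of inhibition zone recorded as activity measure. Three plates per compound as replicates. DMSO without test compound served as control for each organism. Reference drugs (ampicillin, chloramphenicol, cloxacillin) used at 2 mg/mL.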

[4] = test system: Fusarium solani; experiment: Antifungal activity against Fusarium solani at 2 mg/ml after 7 days by agar diffusion method; conditions: 168 h, read-out: DIZ; summary of the method: as §2

SMILES: O=C1c2ccccc2C(=O)c2cc(-n3cnc4n[nH]c(Nc5ccccc5)c4c3=O)ccc21
- zone of inhibition at 2000 µg/mL [1]: 15 mm
- zone of inhibition at 2000 µg/mL [2]: 20 mm
- zone of inhibition at 2000 µg/mL [3]: 11 mm

SMILES: Cc1cc(C)n2nc(Nc3ccccc3)c(C(=O)Nc3ccc4c(c3)C(=O)c3ccccc3C4=O)c2n1
- zone of inhibition at 2000 µg/mL [1]: 20 mm
- zone of inhibition at 2000 µg/mL [2]: 17 mm
- zone of inhibition at 2000 µg/mL [3]: 14 mm
- zone of inhibition at 2000 µg/mL [4]: 13 mm

SMILES: Cc1ccc(C)n1-c1n[nH]c(Nc2ccccc2)c1C(=O)Nc1ccc2c(c1)C(=O)c1ccccc1C2=O
- zone of inhibition at 2000 µg/mL [1]: 19 mm
- zone of inhibition at 2000 µg/mL [2]: 16 mm

SMILES: Nc1n[nH]c(Nc2ccccc2)c1C(=O)Nc1ccc2c(c1)C(=O)c1ccccc1C2=O
- zone of inhibition at 2000 µg/mL [1]: 11 mm
- zone of inhibition at 2000 µg/mL [2]: 14 mm
- zone of inhibition at 2000 µg/mL [3]: 14 mm
- zone of inhibition at 2000 µg/mL [4]: 16 mm

SMILES: CN(C)/C=C(\C#N)C(=O)Nc1ccc2c(c1)C(=O)c1ccccc1C2=O
- zone of inhibition at 2000 µg/mL [2]: 14 mm
- zone of inhibition at 2000 µg/mL [4]: 12 mm

SMILES: Nc1n[nH]cc1C(=O)Nc1ccc2c(c1)C(=O)c1ccccc1C2=O
- zone of inhibition at 2000 µg/mL [1]: 22 mm
- zone of inhibition at 2000 µg/mL [2]: 16 mm
- zone of inhibition at 2000 µg/mL [3]: 17 mm
- zone of inhibition at 2000 µg/mL [4]: 16 mm

SMILES: Cc1cc(C)c2c(N/N=C(/C#N)C(=O)Nc3ccc4c(c3)C(=O)c3ccccc3C4=O)n[nH]c2n1
- zone of inhibition at 2000 µg/mL [1]: 19 mm
- zone of inhibition at 2000 µg/mL [2]: 27 mm
- zone of inhibition at 2000 µg/mL [3]: 18 mm
- zone of inhibition at 2000 µg/mL [4]: 13 mm

SMILES: Cc1cc(C)c2c(n1)nn1c(N)c(C(=O)Nc3ccc4c(c3)C(=O)c3ccccc3C4=O)nnc21
- zone of inhibition at 2000 µg/mL [1]: 14 mm
- zone of inhibition at 2000 µg/mL [2]: 21 mm
- zone of inhibition at 2000 µg/mL [3]: 19 mm
- zone of inhibition at 2000 µg/mL [4]: 17 mm

SMILES: Cc1c(N/C(Nc2ccccc2)=C(\C#N)C(=O)Nc2ccc3c(c2)C(=O)c2ccccc2C3=O)c(=O)n(-c2ccccc2)n1C
- zone of inhibition at 2000 µg/mL [1]: 24 mm
- zone of inhibition at 2000 µg/mL [2]: 22 mm
- zone of inhibition at 2000 µg/mL [3]: 21 mm
- zone of inhibition at 2000 µg/mL [4]: 16 mm

SMILES: Cc1nn(-c2ccccc2)c2c1cnc1c(C(=O)Nc3ccc4c(c3)C(=O)c3ccccc3C4=O)c(Nc3ccccc3)nn12
- zone of inhibition at 2000 µg/mL [1]: 17 mm
- zone of inhibition at 2000 µg/mL [2]: 19 mm
- zone of inhibition at 2000 µg/mL [4]: 14 mm

SMILES: O=C1c2ccccc2C(=O)c2cc(NC(=O)c3c(Nc4ccccc4)nn4c5c(cnc34)CCc3ccccc3-5)ccc21
- zone of inhibition at 2000 µg/mL [1]: 25 mm
- zone of inhibition at 2000 µg/mL [2]: 20 mm
- zone of inhibition at 2000 µg/mL [3]: 22 mm
- zone of inhibition at 2000 µg/mL [4]: 14 mm

SMILES: COc1ccc(-c2ccnc3c(C(=O)Nc4ccc5c(c4)C(=O)c4ccccc4C5=O)c(Nc4ccccc4)nn23)cc1
- zone of inhibition at 2000 µg/mL [1]: 21 mm
- zone of inhibition at 2000 µg/mL [2]: 20 mm
- zone of inhibition at 2000 µg/mL [3]: 17 mm
- zone of inhibition at 2000 µg/mL [4]: 15 mm

SMILES: CS/C(Nc1ccccc1)=C(\C#N)C(=O)Nc1ccc2c(c1)C(=O)c1ccccc1C2=O
- zone of inhibition at 2000 µg/mL [1]: 12 mm
- zone of inhibition at 2000 µg/mL [2]: 13 mm
- zone of inhibition at 2000 µg/mL [3]: 12 mm

SMILES: CC1(C)S[C@@H]2[C@H](NC(=O)[C@H](N)c3ccccc3)C(=O)N2[C@H]1C(=O)O [AMPICILLIN]
- zone of inhibition at 2000 µg/mL [1]: 19 mm
- zone of inhibition at 2000 µg/mL [2]: 21 mm
- zone of inhibition at 2000 µg/mL [3]: 19 mm
- zone of inhibition at 2000 µg/mL [4]: 17 mm

SMILES: O=C(N[C@H](CO)[C@H](O)c1ccc([N+](=O)[O-])cc1)C(Cl)Cl [CHLORAMPHENICOL]
- zone of inhibition at 2000 µg/mL [1]: 27 mm
- zone of inhibition at 2000 µg/mL [2]: 24 mm
- zone of inhibition at 2000 µg/mL [3]: 18 mm
- zone of inhibition at 2000 µg/mL [4]: 17 mm

SMILES: Cc1onc(-c2ccccc2Cl)c1C(=O)N[C@@H]1C(=O)N2[C@@H]1SC(C)(C)[C@@H]2C(=O)O [CLOXACILLIN]
- zone of inhibition at 2000 µg/mL [1]: 22 mm
- zone of inhibition at 2000 µg/mL [2]: 30 mm
- zone of inhibition at 2000 µg/mL [3]: 20 mm
- zone of inhibition at 2000 µg/mL [4]: 22 mm
